Molecules are shown by their SMILES.

The first test has as its target T1, Human immunodeficiency virus type 1 protease (Human immunodeficiency virus 1, UniProt Q72874). Put plainly: (§1) Tested for inhibition of synthetic HIV-1 protease by using fluorometric assay. The method in brief: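 Synthetic HIV-1 PR (SF2 isolate; C67B, C95B, Q7K, L33I mutations, B = L-α-aminobutyric acid) solubilized in 6 M Gu·HCl, refolded 60 min in phosphate pH 7.0/glycerol/BSA buffer. Continuous fluorimetric assay with 50 μM Abz-Thr-Ile-Nle-Phe(p-NO2)-Gln-Arg-NH2 in MES pH 6.5, 100 mM NaCl, 10% glycerol, I = 0.1 M, 37 °C, varying inhibitor. Ki from Dixon or Henderson plots; Km from Hanes plot.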
Usually Ki stands for a dissociation constant, usually derived from enzyme kinetics or from competition with a known ligand. `CC[C@@H](C)[C@@H]1NC(=O)[C@@H](NC[C@@H](O)[C@H](Cc2ccccc2)NC(=O)[C@H](C(C)C)N2CCCC2=O)Cc2ccc(cc2)OCCCNC1=O` came in with a Ki of 1 nM.

In turn, `CC[C@@H](C)[C@@H]1NC(=O)[C@@H](NC[C@@H](O)[C@H](Cc2ccccc2)NC(=O)[C@@H](NC(=O)[C@H](CC(C)C)NC(C)=O)C(C)C)Cc2ccc(cc2)OCCCNC1=O` registered a Ki of 0.6 nM. The same measure, in the same setting: then `CC[C@@H](C)[C@@H]1NC(=O)[C@@H](NC[C@@H](O)[C@@H]2Cc3ccc(cc3)OCCCCC(=O)N[C@@H](C(C)C)C(=O)N2)Cc2ccc(cc2)OCCCNC1=O`, with 5 nM; and `CC[C@@H](C)[C@@H]1NC(=O)[C@@H](NC[C@H](Cc2ccccc2)NC(=O)OC(C)(C)C)Cc2ccc(cc2)OCCCNC1=O`, with 44 nM; and `CC[C@@H](C)[C@@H]1NC(=O)[C@@H](NC[C@@H](O)[C@H](Cc2ccccc2)NC(=O)OC(C)(C)C)Cc2ccc(cc2)OCCCNC1=O`, with 4 nM. Same read-out and setting: then `CC[C@@H](C)[C@@H]1NC(=O)[C@@H](NC[C@@H](O)[C@H](Cc2ccccc2)NC(=O)OC2CCOC2)Cc2ccc(cc2)OCCCNC1=O` (stereo not given in full), with 4 nM; and `CC[C@@H](C)[C@@H]1NC(=O)[C@@H](NC[C@@H](O)[C@H](Cc2ccccc2)NC(=O)c2cccc(C)c2)Cc2ccc(cc2)OCCCNC1=O`, with 15 nM. `CC(C)CCN(C[C@@H](O)[C@@H]1Cc2ccc(cc2)OCCCCC(=O)N[C@@H](C(C)C)C(=O)N1)S(=O)(=O)c1ccccc1` gave a Ki of 0.4 nM. The compound `CC(C)CCN(C[C@@H](O)[C@@H]1Cc2ccc(cc2)OCCCCCC(=O)N[C@@H](C(C)C)C(=O)N1)S(=O)(=O)c1ccccc1` gave a Ki of 1.6 nM. On the same count and under the same terms, then `CC[C@H](C)[C@H](NC(=O)[C@@H](NC(=O)[C@@H]1CCCN1)C(C)C)C(=O)NCC(O)C1Cc2ccc(cc2)OCCCC(=O)NC(CC(N)=O)C(=O)N1` (stereo not given in full), with 12 nM; and `CC(C)(C)N(CC(O)C1Cc2ccc(cc2)OCCCC(=O)NC(CC(N)=O)C(=O)N1)C(=O)C1CCCCN1` (stereo not given), with 12 nM; and `CC(C)CCN(C[C@@H](O)[C@@H]1Cc2ccc(cc2)OCCCC(=O)N[C@@H](C(N)=O)C(=O)N1)S(=O)(=O)c1ccccc1`, with 1 nM.

Another test has as its target T1, Human immunodeficiency virus type 1 protease. The description is as §1.
`CC(C)[C@@H]1NC(=O)CCCCCOc2ccc(cc2)C[C@@H]([C@H](O)CN(C2CCCC2)S(=O)(=O)c2ccc(N)cc2)NC1=O` displayed a Ki of 3 nM. Same read-out and setting: then `CC(C)CCN(C[C@@H](O)[C@@H]1Cc2ccc(cc2)OCCCCCC(=O)N[C@@H](C(C)C)C(=O)N1)NC(=O)NCc1ccccc1`, with 314 nM; and `CCCCCCN(C[C@@H](O)[C@@H]1Cc2ccc(cc2)OCCCCCC(=O)N[C@@H](C(C)C)C(=O)N1)S(=O)(=O)c1ccc(N)cc1`, with 14 nM.

The compound `CCC(C)N(C[C@@H](O)[C@@H]1Cc2ccc(cc2)OCCCCCC(=O)N[C@@H](C(C)C)C(=O)N1)S(=O)(=O)c1ccc(N)cc1` (stereo not given in full) gave a Ki of 2 nM.

Compound `CC(C)CCN(C[C@@H](O)[C@@H]1Cc2ccc(cc2)OCCCCCC(=O)N[C@@H](C(C)C)C(=O)N1)NC(=O)NC1CCCCC1` returned a Ki of 207 nM. On to `CC(C)CCN(C[C@@H](O)[C@@H]1Cc2ccc(cc2)OCCCCCC(=O)N[C@@H](C(C)C)C(=O)N1)S(=O)(=O)c1ccc2ccccc2c1`, for which the Ki turned out to be 1 nM. In turn, `CC(C)CCN(C[C@@H](O)[C@@H]1Cc2ccc(cc2)OCCCCCC(=O)N[C@@H](C(C)C)C(=O)N1)S(=O)(=O)c1c(C(C)C)cc(C(C)C)cc1C(C)C` registered a Ki of 4700 nM. `CC(C)[C@@H]1NC(=O)CCCCCOc2ccc(cc2)C[C@@H]([C@H](O)CN(CCCCCC(=O)O)S(=O)(=O)c2ccc(N)cc2)NC1=O` displayed a Ki of 60 nM. Compound `CC(C)[C@@H]1NC(=O)CCCCCOc2ccc(cc2)C[C@@H]([C@H](O)CN(CCc2ccccc2)S(=O)(=O)c2ccc(N)cc2)NC1=O` gave an inhibition constant Ki of 8 nM.

`CC(=O)Nc1ccc(S(=O)(=O)N(CCC(C)C)C[C@@H](O)[C@@H]2Cc3ccc(cc3)OCCCCCC(=O)N[C@@H](C(C)C)C(=O)N2)cc1` showed a Ki of 10 nM.

`COc1ccc(CCN(C[C@@H](O)[C@@H]2Cc3ccc(cc3)OCCCCCC(=O)N[C@@H](C(C)C)C(=O)N2)S(=O)(=O)c2ccc(N)cc2)cc1` gave a Ki of 3 nM. Consider `CC(C)CCN(C[C@@H](O)[C@@H]1Cc2ccc(cc2)OCCCCCC(=O)N[C@@H](C(C)C)C(=O)N1)S(=O)(=O)c1cccc([N+](=O)[O-])c1`, for which the Ki is 145 nM.

With `CC(C)CCN(C[C@@H](O)[C@@H]1Cc2ccc(cc2)OCCCCCC(=O)N[C@@H](C(C)C)C(=O)N1)S(=O)(=O)c1cccc2cccnc12`, affinity was put at a Ki of 295 nM.

The values above are taken from ChEMBL document CHEMBL1149114, “Countering cooperative effects in protease inhibitors using constrained beta-strand-mimicking templates in focused combinatorial libraries” (J Med Chem, 2004).
